Reference: BindingDB's records for doi:10.1021/jm970266p (Universidad Central De Venezuela, 1997)

Biological target: T1, Falcipain 2 (Plasmodium falciparum, UniProt Q9N6S8)
T1 sequence (Q9N6S8 whole entry): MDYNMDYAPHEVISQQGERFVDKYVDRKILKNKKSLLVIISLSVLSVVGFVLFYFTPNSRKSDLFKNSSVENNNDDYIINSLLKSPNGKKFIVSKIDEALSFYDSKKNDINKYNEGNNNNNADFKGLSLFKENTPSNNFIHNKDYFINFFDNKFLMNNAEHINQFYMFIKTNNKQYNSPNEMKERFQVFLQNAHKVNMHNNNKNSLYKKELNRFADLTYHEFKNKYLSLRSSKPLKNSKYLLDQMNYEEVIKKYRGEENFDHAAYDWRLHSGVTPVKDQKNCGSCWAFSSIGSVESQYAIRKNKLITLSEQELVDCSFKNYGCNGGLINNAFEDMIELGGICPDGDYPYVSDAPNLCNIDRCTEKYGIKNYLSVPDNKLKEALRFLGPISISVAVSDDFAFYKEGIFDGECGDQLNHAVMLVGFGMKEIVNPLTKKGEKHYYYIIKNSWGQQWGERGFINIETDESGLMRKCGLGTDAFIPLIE
Assay: Inhibition of falcipain activity
In short: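 Soluble parasite extract containing falcipain (30 nM) preincubated 30 min at room temperature with compound (100× DMSO stocks) and 10 mM DTT in 0.1 M sodium acetate, pH 5.5. Z-Phe-Arg-AMC then added to 50 μM final. Fluorescence (ex 380, em 460 nm) followed continuously for 30 min. Rates compared with DMSO controls. Multiple concentrations tested in duplicate or triplicate; IC50 extrapolated from % control activity curves.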

IC50, 5 µM:
O=C1CC(c2ccc(Cl)cc2)CC2=Nc3ccc(F)cc3S(=O)(=O)C12 (centres undefined) [2-(4-Chloro-phenyl)-7-fluoro-5,5-dioxo-2,3,5,10-tetrahydro-1H-5lambda*6*-phenothiazin-4-one]
CC1(C)CC(=O)C2C(=Nc3ccc(F)cc3S2(=O)=O)C1 (centres undefined) [7-Fluoro-2,2-dimethyl-5,5-dioxo-2,3,5,10-tetrahydro-1H-5lambda*6*-phenothiazin-4-one]
COc1ccc(C2CC(=O)C3C(=Nc4ccc(F)cc4S3(=O)=O)C2)cc1OC (centres undefined) [2-(3,4-Dimethoxy-phenyl)-7-fluoro-5,5-dioxo-2,3,5,10-tetrahydro-1H-5lambda*6*-phenothiazin-4-one]
O=C1CC(c2ccc(Cl)cc2)CC2=Nc3ccc(F)cc3SC12 (centres undefined) [2-(4-Chloro-phenyl)-7-fluoro-2,3-dihydro-1H,10H-phenothiazin-4-one]
CC1(C)CC(=O)C2C(=Nc3ccc(Cl)cc3S2(=O)=O)C1 (centres undefined) [7-Chloro-2,2-dimethyl-5,5-dioxo-2,3,5,10-tetrahydro-1H-5lambda*6*-phenothiazin-4-one]
COc1cccc(C2CC(=O)C3C(=Nc4ccc(F)cc4S3(=O)=O)C2)c1 (centres undefined) [7-Fluoro-2-(3-methoxy-phenyl)-5,5-dioxo-2,3,5,10-tetrahydro-1H-5lambda*6*-phenothiazin-4-one]

IC50, 30 µM:
O=C1CC(c2ccc(Cl)cc2Cl)CC2=Nc3ccc(Cl)cc3S(=O)(=O)C12 (centres undefined) [7-Chloro-2-(2,4-dichloro-phenyl)-5,5-dioxo-2,3,5,10-tetrahydro-1H-5lambda*6*-phenothiazin-4-one]
COc1ccc(C2CC(=O)C3Sc4cc(Cl)ccc4N=C3C2)cc1OC (centres undefined) [7-Chloro-2-(3,4-dimethoxy-phenyl)-2,3-dihydro-1H,10H-phenothiazin-4-one]
COc1ccc(C2CC(=O)C3C(=Nc4ccc(Cl)cc4S3(=O)=O)C2)cc1 (centres undefined) [7-Chloro-2-(4-methoxy-phenyl)-5,5-dioxo-2,3,5,10-tetrahydro-1H-5lambda*6*-phenothiazin-4-one]
CC1(C)CC(=O)C2Sc3cc(Cl)ccc3N=C2C1 (centres undefined) [7-Chloro-2,2-dimethyl-2,3-dihydro-1H,10H-phenothiazin-4-one]

IC50, 4 µM:
O=C1CC(c2ccc(Cl)cc2)CC2=Nc3ccc(Cl)cc3SC12 (centres undefined) [7-Chloro-2-(4-chloro-phenyl)-2,3-dihydro-1H,10H-phenothiazin-4-one]
O=C1CC(c2ccccc2)CC2=Nc3ccc(Cl)cc3S(=O)(=O)C12 (centres undefined) [7-Chloro-5,5-dioxo-2-phenyl-2,3,5,10-tetrahydro-1H-5lambda*6*-phenothiazin-4-one]
COc1cccc(C2CC(=O)C3C(=Nc4ccc(Cl)cc4S3(=O)=O)C2)c1OC (centres undefined) [7-Chloro-2-(2,3-dimethoxy-phenyl)-5,5-dioxo-2,3,5,10-tetrahydro-1H-5lambda*6*-phenothiazin-4-one]
O=C1CC(c2ccc(Cl)cc2)CC2=Nc3ccc(Cl)cc3S(=O)(=O)C12 (centres undefined) [7-Chloro-2-(4-chloro-phenyl)-5,5-dioxo-2,3,5,10-tetrahydro-1H-5lambda*6*-phenothiazin-4-one]

IC50, 20 µM:
COc1ccc(C2CC(=O)C3Sc4cc(F)ccc4N=C3C2)cc1OC (centres undefined) [2-(3,4-Dimethoxy-phenyl)-7-fluoro-2,3-dihydro-1H,10H-phenothiazin-4-one]
COc1cccc(C2CC(=O)C3Sc4cc(F)ccc4N=C3C2)c1 (centres undefined) [7-Fluoro-2-(3-methoxy-phenyl)-2,3-dihydro-1H,10H-phenothiazin-4-one]
O=C1CC(c2ccccc2)CC2=Nc3ccc(F)cc3SC12 (centres undefined) [7-Fluoro-2-phenyl-2,3-dihydro-1H,10H-phenothiazin-4-one]
COc1cccc(C2CC(=O)C3Sc4cc(Cl)ccc4N=C3C2)c1 (centres undefined) [7-Chloro-2-(3-methoxy-phenyl)-2,3-dihydro-1H,10H-phenothiazin-4-one]
COc1cccc(C2CC(=O)C3Sc4cc(F)ccc4N=C3C2)c1OC (centres undefined) [2-(2,3-Dimethoxy-phenyl)-7-fluoro-2,3-dihydro-1H,10H-phenothiazin-4-one]

IC50, 10 µM:
COc1cccc(C2CC(=O)C3Sc4cc(Cl)ccc4N=C3C2)c1OC (centres undefined) [7-Chloro-2-(2,3-dimethoxy-phenyl)-2,3-dihydro-1H,10H-phenothiazin-4-one]
O=C1CC(c2ccccc2)CC2=Nc3ccc(Cl)cc3SC12 (centres undefined) [7-Chloro-2-phenyl-2,3-dihydro-1H,10H-phenothiazin-4-one]
O=C1CC(c2ccc(Cl)cc2Cl)CC2=Nc3ccc(Cl)cc3SC12 (centres undefined) [7-Chloro-2-(2,4-dichloro-phenyl)-2,3-dihydro-1H,10H-phenothiazin-4-one]
O=C1CC(c2ccc(Cl)cc2Cl)CC2=Nc3ccc(F)cc3SC12 (centres undefined) [2-(2,4-Dichloro-phenyl)-7-fluoro-2,3-dihydro-1H,10H-phenothiazin-4-one]
COc1ccc(C2CC(=O)C3Sc4cc(Cl)ccc4N=C3C2)cc1 (centres undefined) [7-Chloro-2-(4-methoxy-phenyl)-2,3-dihydro-1H,10H-phenothiazin-4-one]
